Active and inactive are the calls of the source. The rule behind the calls is not given here.
Tests used:
Mus musculus [1] = experiment: Anticonvulsant activity in CF1 albino mouse assessed as protection against maximal electroshock-induced seizures at 30 mg/kg, ip after 4 hrs; format: functional, organism-based; set-up: dose 30 mg/kg
Procedure, shortened: (§1)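 Adult male CF no. 1 albino mice (18-25 g). Test compound suspended in 0.5% methylcellulose and given intraperitoneally at 0.01 mL/g body weight. Maximal electroshock challenge at the stated time. Read-out is the number of animals protected over the number tested; neurotoxicity is scored in parallel.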

Mus musculus [2] = experiment: Neurotoxicity in CF1 albino mouse at 100 mg/kg, ip after 0.5 hrs; format: toxicity, organism-based; set-up: dose 100 mg/kg, route intraperitoneal; details: in vivo
Procedure, shortened: (§2)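 Male CF no. 1 albino mice (18-25 g) received a single ip dose as a suspension in 0.5% methylcellulose. The read-out was the number of animals showing neurotoxicity (minimal motor impairment) over the number tested.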

Rattus norvegicus [3] = experiment: Anticonvulsant activity in albino Sprague-Dawley rat assessed as protection against scMet-induced seizures at 30 mg/kg, po after 4 hrs; format: functional, organism-based; set-up: dose 30 mg/kg
Procedure, shortened: (§3)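 Male Sprague-Dawley albino rats (100-150 g) were given the compound orally as a suspension in 0.5% methylcellulose. Seizures were induced by subcutaneous pentylenetetrazol, dissolved in 0.9% saline as a 2.82% solution. The read-out was animals protected over animals tested.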

Mus musculus [4] = experiment: Anticonvulsant activity in CF1 albino mouse assessed as protection against scMet-induced seizures at 30 mg/kg, ip after 0.5 hrs; format: functional, organism-based; set-up: dose 30 mg/kg
Procedure, shortened: (§4)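 Adult male CF no. 1 albino mice (18-25 g) dosed intraperitoneally with compound suspended in 0.5% methylcellulose (0.01 mL/g). Convulsant challenge given subcutaneously as a 0.85% pentylenetetrazol solution in 0.9% saline. Read-out is animals protected over animals tested, with neurotoxicity scored in parallel.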

Mus musculus [5] = experiment: Neurotoxicity in CF1 albino mouse at 300 mg/kg, ip after 0.5 hrs; format: toxicity, organism-based; set-up: dose 300 mg/kg, route intraperitoneal; details: in vivo; procedure, shortened: as §2
Mus musculus [6] = experiment: Anticonvulsant activity in CF1 albino mouse assessed as protection against scMet-induced seizures at 300 mg/kg, ip after 0.5 hrs; format: functional, organism-based; set-up: dose 300 mg/kg; procedure, shortened: as §4
Mus musculus [7] = experiment: Neurotoxicity in CF1 albino mouse at 300 mg/kg, ip after 4 hrs; format: toxicity, organism-based; set-up: dose 300 mg/kg, route intraperitoneal; details: in vivo; procedure, shortened: as §2
Mus musculus [8] = experiment: Neurotoxicity in CF1 albino mouse at 30 mg/kg, ip after 0.5 hrs; format: toxicity, organism-based; set-up: dose 30 mg/kg, route intraperitoneal; details: in vivo; procedure, shortened: as §2
Rattus norvegicus [9] = experiment: Anticonvulsant activity in albino Sprague-Dawley rat assessed as protection against maximal electroshock-induced seizures at 30 mg/kg, po after 15 mins; format: functional, organism-based; set-up: dose 30 mg/kg
Procedure, shortened: (§5)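 Adult male Sprague-Dawley albino rats (100-150 g) dosed orally with compound suspended in 0.5% methylcellulose (0.04 mL per 10 g). Maximal electroshock challenge at the stated time. Protection is scored in 25% steps as the fraction of animals protected, with neurotoxicity recorded in parallel.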

Mus musculus [10] = experiment: Anticonvulsant activity in CF1 albino mouse assessed as protection against maximal electroshock-induced seizures at 100 mg/kg, ip after 4 hrs; format: functional, organism-based; set-up: dose 100 mg/kg; procedure, shortened: as §1
Mus musculus [11] = experiment: Neurotoxicity in CF1 albino mouse at 30 mg/kg, ip after 4 hrs; format: toxicity, organism-based; set-up: dose 30 mg/kg, route intraperitoneal; details: in vivo; procedure, shortened: as §2
Mus musculus [12] = experiment: Neurotoxicity in CF1 albino mouse at 100 mg/kg, ip after 4 hrs; format: toxicity, organism-based; set-up: dose 100 mg/kg, route intraperitoneal; details: in vivo; procedure, shortened: as §2
Mus musculus [13] = experiment: Anticonvulsant activity in CF1 albino mouse assessed as protection against scMet-induced seizures at 300 mg/kg, ip after 4 hrs; format: functional, organism-based; set-up: dose 300 mg/kg; procedure, shortened: as §4
Mus musculus [14] = experiment: Anticonvulsant activity in CF1 albino mouse assessed as protection against maximal electroshock-induced seizures at 300 mg/kg, ip after 4 hrs; format: functional, organism-based; set-up: dose 300 mg/kg; procedure, shortened: as §1
Rattus norvegicus [15] = experiment: Anticonvulsant activity in albino Sprague-Dawley rat assessed as protection against scMet-induced seizures at 30 mg/kg, po after 2 hrs; format: functional; procedure, shortened: as §3
Rattus norvegicus [16] = experiment: Anticonvulsant activity in albino Sprague-Dawley rat assessed as protection against maximal electroshock-induced seizures at 30 mg/kg, po after 1 hr; format: functional, organism-based; set-up: dose 30 mg/kg; procedure, shortened: as §5
Rattus norvegicus [17] = experiment: Anticonvulsant activity in albino Sprague-Dawley rat assessed as protection against scMet-induced seizures at 30 mg/kg, po after 15 mins; format: functional; procedure, shortened: as §3
Mus musculus [18] = experiment: Anticonvulsant activity in CF1 albino mouse assessed as protection against scMet-induced seizures at 100 mg/kg, ip after 0.5 hrs; format: functional, organism-based; set-up: dose 100 mg/kg; procedure, shortened: as §4
Mus musculus [19] = experiment: Anticonvulsant activity in CF1 albino mouse assessed as protection against maximal electroshock-induced seizures at 100 mg/kg, ip after 0.5 hrs; format: functional, organism-based; set-up: dose 100 mg/kg; procedure, shortened: as §1
Rattus norvegicus [20] = experiment: Anticonvulsant activity in albino Sprague-Dawley rat assessed as protection against maximal electroshock-induced seizures at 30 mg/kg, po after 30 mins; format: functional, organism-based; set-up: dose 30 mg/kg; procedure, shortened: as §5
Mus musculus [21] = experiment: Anticonvulsant activity in CF1 albino mouse assessed as protection against maximal electroshock-induced seizures at 300 mg/kg, ip after 0.5 hrs; format: functional, organism-based; set-up: dose 300 mg/kg; procedure, shortened: as §1
Rattus norvegicus [22] = experiment: Anticonvulsant activity in albino Sprague-Dawley rat assessed as protection against scMet-induced seizures at 30 mg/kg, po after 1 hr; format: functional
Procedure, shortened: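 Oral dosing of male Sprague-Dawley rats (100-150 g) with compound in 0.5% methylcellulose. Convulsant challenge given subcutaneously as a 2.82% pentylenetetrazol solution in 0.9% saline. Groups of about 8 rats per dose. For quantitation, doses spanning 0% to 100% protection were fitted by probit analysis to give ED50 with 95% confidence interval.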

Rattus norvegicus [23] = experiment: Anticonvulsant activity in albino Sprague-Dawley rat assessed as protection against scMet-induced seizures at 30 mg/kg, po after 30 mins; format: functional; procedure, shortened: as §3
Rattus norvegicus [24] = experiment: Anticonvulsant activity in albino Sprague-Dawley rat assessed as protection against maximal electroshock-induced seizures at 30 mg/kg, po after 2 hrs; format: functional, organism-based; set-up: dose 30 mg/kg; procedure, shortened: as §5
Mus musculus [25] = experiment: Anticonvulsant activity in CF1 albino mouse assessed as protection against scMet-induced seizures at 30 mg/kg, ip after 4 hrs; format: functional, organism-based; set-up: dose 30 mg/kg; procedure, shortened: as §4
Rattus norvegicus [26] = experiment: Anticonvulsant activity in albino Sprague-Dawley rat assessed as protection against maximal electroshock-induced seizures at 30 mg/kg, po after 4 hrs; format: functional, organism-based; set-up: dose 30 mg/kg; procedure, shortened: as §5
Mus musculus [27] = experiment: Anticonvulsant activity in CF1 albino mouse assessed as protection against maximal electroshock-induced seizures at 30 mg/kg, ip after 0.5 hrs; format: functional, organism-based; set-up: dose 30 mg/kg; procedure, shortened: as §1
Rattus norvegicus [28] = experiment: Anticonvulsant activity in albino Sprague-Dawley rat assessed as protection against scMet-induced seizures at 75 mg/kg, po after 4 hrs; format: functional, organism-based; set-up: dose 75 mg/kg; procedure, shortened: as §3
Rattus norvegicus [29] = experiment: Anticonvulsant activity in albino Sprague-Dawley rat assessed as protection against scMet-induced seizures at 75 mg/kg, po after 2 hrs; format: functional; procedure, shortened: as §3
Rattus norvegicus [30] = experiment: Anticonvulsant activity in albino Sprague-Dawley rat assessed as protection against maximal electroshock-induced seizures at 75 mg/kg, po after 1 hr; format: functional, organism-based; set-up: dose 75 mg/kg; procedure, shortened: as §5
Rattus norvegicus [31] = experiment: Anticonvulsant activity in albino Sprague-Dawley rat assessed as protection against maximal electroshock-induced seizures at 75 mg/kg, po after 15 mins; format: functional; procedure, shortened: as §5
Rattus norvegicus [32] = experiment: Anticonvulsant activity in albino Sprague-Dawley rat assessed as protection against maximal electroshock-induced seizures at 75 mg/kg, po after 2 hrs; format: functional, organism-based; set-up: dose 75 mg/kg; procedure, shortened: as §5
Rattus norvegicus [33] = experiment: Neurotoxicity in albino Sprague-Dawley rat assessed as animal exhibiting toxicity at 75 mg/kg, po; format: organism-based; set-up: dose 75 mg/kg, route oral; details: in vivo
Procedure, shortened: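 Neurotoxicity was scored in male Sprague-Dawley albino rats (100-150 g) dosed orally with a suspension in 0.5% methylcellulose. The read-out was the fraction of animals showing neurotoxicity (minimal motor impairment).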

Rattus norvegicus [34] = experiment: Anticonvulsant activity in albino Sprague-Dawley rat assessed as protection against maximal electroshock-induced seizures at 75 mg/kg, po after 30 mins; format: functional; procedure, shortened: as §5
Rattus norvegicus [35] = experiment: Anticonvulsant activity in albino Sprague-Dawley rat assessed as protection against scMet-induced seizures at 75 mg/kg, po after 30 mins; format: functional, organism-based; set-up: dose 75 mg/kg; procedure, shortened: as §3
Rattus norvegicus [36] = experiment: Anticonvulsant activity in albino Sprague-Dawley rat assessed as protection against maximal electroshock-induced seizures at 75 mg/kg, po after 4 hrs; format: functional; procedure, shortened: as §5
Rattus norvegicus [37] = experiment: Anticonvulsant activity in albino Sprague-Dawley rat assessed as protection against scMet-induced seizures at 75 mg/kg, po after 1 hr; format: functional, organism-based; set-up: dose 75 mg/kg; procedure, shortened: as §3
Rattus norvegicus [38] = experiment: Anticonvulsant activity in albino Sprague-Dawley rat assessed as protection against scMet-induced seizures at 75 mg/kg, po after 15 mins; format: functional, organism-based; set-up: dose 75 mg/kg; procedure, shortened: as §3
Mus musculus [39] = experiment: Anticonvulsant activity in CF1 albino mouse assessed as protection against scMet-induced seizures at 100 mg/kg, ip after 4 hrs; format: functional, organism-based; set-up: dose 100 mg/kg; procedure, shortened: as §4

Compound | Activity (Mus musculus [1]) | Activity (Mus musculus [4]) | Activity (Mus musculus [6]) | Activity (Mus musculus [7]) | Activity (Mus musculus [8]) | Activity (Mus musculus [10]) | Activity (Mus musculus [11]) | Activity (Mus musculus [13]) | Activity (Mus musculus [14]) | Activity (Mus musculus [18]) | Activity (Mus musculus [19]) | Activity (Mus musculus [21]) | Activity (Mus musculus [25]) | Activity (Mus musculus [27]) | also measured
CC1(C)C(C)(C)C1(F)C(=O)NC(N)=O | Non-toxic | Non-toxic | Non-toxic | Non-toxic | Non-toxic | Non-toxic | Non-toxic | Non-toxic | Non-toxic | Non-toxic | Non-toxic | Non-toxic | Non-toxic | Non-toxic | Activity (Mus musculus [2]): Non-toxic; Activity (Rattus norvegicus [3]): inactive; Activity (Mus musculus [5]): Non-toxic; Activity (Rattus norvegicus [9]): inactive; Activity (Mus musculus [12]): Non-toxic; Activity (Rattus norvegicus [15]): 50%; Activity (Rattus norvegicus [16]): inactive; Activity (Rattus norvegicus [17]): 25%; Activity (Rattus norvegicus [20]): inactive; Activity (Rattus norvegicus [22]): 25%; Activity (Rattus norvegicus [23]): 25%; Activity (Rattus norvegicus [24]): inactive; Activity (Rattus norvegicus [26]): inactive
CC1(C)C(C)(C)C1(Cl)C(=O)O | Non-toxic | Non-toxic | Non-toxic | Non-toxic | Non-toxic | Non-toxic | Non-toxic | Non-toxic | Non-toxic | Non-toxic | Non-toxic | Non-toxic | Non-toxic | Non-toxic | Activity (Rattus norvegicus [28]): inactive; Activity (Rattus norvegicus [29]): 25%; Activity (Rattus norvegicus [30]): inactive; Activity (Rattus norvegicus [31]): 25%; Activity (Rattus norvegicus [32]): inactive; Activity (Rattus norvegicus [33]): Not Active; Activity (Rattus norvegicus [34]): 25%; Activity (Rattus norvegicus [35]): inactive; Activity (Rattus norvegicus [36]): 25%; Activity (Rattus norvegicus [37]): inactive; Activity (Rattus norvegicus [38]): inactive; Activity (Mus musculus [39]): Non-toxic
